pEC50: −log10 of the molar value.
Tests used:
[1] = Partition coefficient (logP); assay type: physicochemical; settings: octanol/water
In short: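 Computed, not measured: fragmentation method of Ghose et al. on a topological basis. Structures built and minimized with the MM2 force field. Conformation-independent log P values.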

[2] = tested on: CCRF-CEM; assay: The compound was tested for inhibition of P-glycoprotein mediated daunomycin efflux in multidrug resistant CCRF-CEM vcr1000 cells.; assay type: functional, cell-based; settings: Homo sapiens
In short: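 Vincristine-selected CCRF-CEM vcr1000 T-lymphoblasts grown in RPMI1640 with 10% FCS, selecting agent removed at least 1 week before use. Cells at 1 × 10^6/mL preloaded with 3.2 µM daunomycin (final) for 30 min at 37 °C, pelleted, then resuspended in 37 °C medium with modulator (eight concentrations, 1:2.5 dilutions, 3 nM–500 µM range). Samples taken at 0, 60, 120, 180 and 240 s into ice-cold stop medium containing verapamil (10 µg/mL final). An exponential fit gives the first-order rate constant (Vmax/Km) as the slope at time zero. Efflux in parental CCRF-CEM cells, set to equal initial fluorescence, is subtracted as passive diffusion. EC50 comes from Vmax/Km versus concentration, as mean ± SD of at least three independent experiments.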

[3] = Lipophilicity (log kw value) was determined; assay type: physicochemical; settings: reversed-phase HPLC, methanol/buffer pH 7.4
In short: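 Reversed-phase HPLC on an RP-8 column (5 µm), eluent methanol/aqueous phase adjusted to pH 7.4 with 1/60 M Soerensen buffer, detection at 254 nm. log k′ measured at 70%, 60% and 50% methanol, then extrapolated to 0% methanol by linear regression to give log kw.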

logP [1] | pEC50 [2] | Log kw [3] | Structure (SMILES)
1.79 | 4.33 |  | CC(C)(C)OC(=O)CN[C@H]1c2cc(C#N)ccc2OC(C)(C)[C@@H]1O
4.2 | 5.71 |  | CCN(CC)CCCC(C)N[C@H]1c2ccccc2N(C(=O)c2ccc(C)cc2)[C@@H](C)[C@@H]1O (stereo partly drawn)
4.78 | 6.47 |  | CCN(CC)CCCC(C)N[C@H]1c2ccccc2N[C@@H](C)[C@@H]1OC(=O)c1ccc(C)cc1 (stereo partly drawn)
3.92 | 5.25 | 5.47 | Cc1ccc(C(=O)O[C@H]2[C@H](C)Nc3ccccc3[C@@H]2N2CCCC2)cc1
1.24 | 2.84 |  | CN[C@H]1c2cc(C#N)ccc2OC(C)(C)[C@@H]1O
3.76 | 5.61 |  | CC(C)(C)OC(=O)CN(Cc1ccccc1)[C@H]1c2cc(C#N)ccc2OC(C)(C)[C@@H]1O
3.12 | 4.23 | 4.35 | CC1(C)Oc2ccc(C#N)cc2[C@H](NCc2ccccc2)[C@H]1O
4.51 | 6.37 | 6.1 | Cc1ccc(C(=O)N2c3ccccc3[C@H](N3CCN(Cc4ccccc4)CC3)[C@@H](O)[C@@H]2C)cc1
4.52 | 5.49 | 5.38 | Cc1ccc(C(=O)N2c3ccccc3[C@H](NCc3ccccc3)[C@@H](O)[C@@H]2C)cc1
3.34 | 5.10 | 4.2 | Cc1ccc(C(=O)N2c3ccccc3[C@H](N3CCCC3)[C@@H](O)[C@@H]2C)cc1
3.11 | 6.19 | 5.53 | CC1(C)Oc2ccc(C#N)cc2[C@H](N2CCN(Cc3ccccc3)CC2)[C@H]1O
